Test results from ChEMBL document CHEMBL1123505, “Synthesis, structure, and antitumor activity of N-salicyloyl-N'-(2-furylthiocarbonyl)hydrazine and its copper(II) complex” (1986).
Where “and” joins values, the source holds several entries; their conditions need not be identical. Identical values can stand only once.

Key:
[1] = test system: Mus musculus; experiment: Antitumor activity expressed as the no. of mice surviving >6 months was tested against fibrosarcoma at the dosage of 50 mg/kg (ip); type: functional
Method in brief: (§1)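 Fibrosarcoma was established by sc inoculation of 4 × 10⁶ cells in mice. On day 3 they received a single ip or sc injection of compound freshly suspended in 0.89% saline, with 5–10 mice per group. The count is of mice surviving 6 months or more after treatment, scored as tumor-free, with the percentage of the group also given.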

[2] = test system: Mus musculus; experiment: Antitumor activity against fibrosarcoma infected mice at the dosage of 25 mg/kg (ip) and expressed as no. of mice injected; T/C= 7/7; type: functional, organism-based; design: dose 25 mg/kg
[3] = test system: Mus musculus; experiment: Antitumor activity expressed as mean life span of nonsurvivors in days (T/C) was tested against fibrosarcoma at the dosage of 5 mg/kg (ip); 34/26; type: functional, organism-based; design: dose 5 mg/kg
Method in brief: (§2)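 Fibrosarcoma: 4 × 10⁶ cells were given sc to C₃H/He mice, 25–30 g. A single ip or sc dose in 0.89% saline followed on day three, with saline-injected controls. Mean life span of nonsurvivors excludes mice surviving 6 months or more, which were counted as tumour-free. T/C% is treated mean survival, excluding tumour-free survivors, divided by untreated mean life span ×100.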

[4] = test system: Mus musculus; experiment: Antitumor activity expressed as average body weight change was tested against fibrosarcoma at the dosage of 5 mg/kg (sc); type: functional
Method in brief: (§3)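 Fibrosarcoma-bearing C₃H/He mice (4 × 10⁶ cells sc) received a single ip or sc dose in 0.89% saline on day three after transplant; controls received saline. The day of injection was taken as day zero. Mice were weighed on alternate days up to 4 weeks. Values are average % weight change from the day of treatment to day 21.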

[5] = test system: Mus musculus; experiment: Antitumor activity expressed as %T/C was tested against fibrosarcoma at the dosage of 5 mg/Kg (ip); type: functional; method in brief: as §2
[6] = test system: Mus musculus; experiment: Antitumor activity expressed as mean life span of nonsurvivors in days (T/C) was tested against Dalton's lymphoma at the dosage of 10 mg/kg (ip); 30/23; type: functional, organism-based; design: dose 10 mg/kg
Method in brief: (§4)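 Dalton's lymphoma: 2 × 10⁷ ascites cells were given ip to DbA mice, 18–20 g. A single ip dose in 0.89% saline followed on day two, with saline-injected controls. Mean life span was calculated excluding mice that survived 6 months or more. T/C% is the mean survival of treated mice, excluding tumour-free survivors, divided by the mean life span of untreated mice ×100.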

[7] = test system: Mus musculus; experiment: Antitumor activity expressed as %T/C was tested against fibrosarcoma at the dosage of 5 mg/Kg (sc); type: functional; method in brief: as §2
[8] = test system: Mus musculus; experiment: Antitumor activity expressed as mean life span of nonsurvivors in days (T/C) was tested against fibrosarcoma at the dosage of 10 mg/kg (sc); 41/28; type: functional, organism-based; design: dose 10 mg/kg; method in brief: as §2
[9] = test system: Mus musculus; experiment: Antitumor activity expressed as %T/C was tested against fibrosarcoma at the dosage of 10 mg/Kg (sc); type: functional; method in brief: as §2
[10] = test system: Mus musculus; experiment: Antitumor activity expressed as mean life span of nonsurvivors in days (T/C) was tested against fibrosarcoma at the dosage of 25 mg/kg (ip); 33/25; type: functional, organism-based; design: dose 25 mg/kg; method in brief: as §2
[11] = test system: Mus musculus; experiment: Antitumor activity against Dalton's lymphoma infected mice at the dosage of 25 mg/kg (ip) and expressed as no. of mice injected; T/C= 5/5; type: functional
[12] = test system: Mus musculus; experiment: Antitumor activity against fibrosarcoma infected mice at the dosage of 5 mg/kg (sc) and expressed as no. of mice injected; T/C= 6/6; type: functional, organism-based; design: dose 5 mg/kg
[13] = test system: Mus musculus; experiment: Antitumor activity expressed as average body weight change was tested against fibrosarcoma at the dosage of 5 mg/kg (ip); type: functional, organism-based; design: dose 5 mg/kg; method in brief: as §3
[14] = test system: Mus musculus; experiment: Antitumor activity against fibrosarcoma infected mice at the dosage of 10 mg/kg (ip) and expressed as no. of mice injected; T/C= 8/8; type: functional, organism-based; design: dose 10 mg/kg
[15] = test system: Mus musculus; experiment: Antitumor activity expressed as %T/C was tested against Dalton's lymphoma at the dosage of 25 mg/Kg (ip); type: functional; method in brief: as §4
[16] = test system: Mus musculus; experiment: Antitumor activity expressed as %T/C was tested against fibrosarcoma at the dosage of 25 mg/Kg (ip); type: functional; method in brief: as §2
[17] = test system: Mus musculus; experiment: Antitumor activity expressed as %T/C was tested against fibrosarcoma at the dosage of 25 mg/Kg (sc); type: functional; method in brief: as §2
[18] = test system: Mus musculus; experiment: Antitumor activity expressed as mean life span of nonsurvivors in days (T/C) was tested against fibrosarcoma at the dosage of 10 mg/kg (ip); 35/27; type: functional, organism-based; design: dose 10 mg/kg; method in brief: as §2
[19] = test system: Mus musculus; experiment: Antitumor activity expressed as average body weight change was tested against fibrosarcoma at the dosage of 25 mg/kg (ip); type: functional, organism-based; design: dose 25 mg/kg; method in brief: as §3
[20] = test system: Mus musculus; experiment: Antitumor activity expressed as %T/C was tested against Dalton's lymphoma at the dosage of 10 mg/Kg (ip); type: functional; method in brief: as §4
[21] = test system: Mus musculus; experiment: Antitumor activity expressed as %T/C was tested against fibrosarcoma at the dosage of 10 mg/Kg (ip); type: functional; method in brief: as §2
[22] = test system: Mus musculus; experiment: Antitumor activity expressed as mean life span of nonsurvivors in days (T/C) was tested against fibrosarcoma at the dosage of 5 mg/kg (sc); 30/27; type: functional, organism-based; design: dose 5 mg/kg; method in brief: as §2
[23] = test system: Mus musculus; experiment: Antitumor activity expressed as %T/C was tested against Dalton's lymphoma at the dosage of 2 mg/Kg (ip); type: functional; method in brief: as §4
[24] = test system: Mus musculus; experiment: Antitumor activity expressed as mean life span of nonsurvivors in days (T/C) was tested against Dalton's lymphoma at the dosage of 2 mg/kg (ip); 24/23; type: functional, organism-based; design: dose 2 mg/kg; method in brief: as §4
[25] = test system: Mus musculus; experiment: Antitumor activity expressed as %T/C was tested against fibrosarcoma at the dosage of 50 mg/Kg (ip); type: functional; method in brief: as §2
[26] = test system: Mus musculus; experiment: Antitumor activity against fibrosarcoma infected mice at the dosage of 50 mg/kg (ip) and expressed as no. of mice injected; T/C= 10/6; type: functional, organism-based; design: dose 50 mg/kg
[27] = test system: Mus musculus; experiment: Antitumor activity expressed as the no. of mice surviving >6 months was tested against fibrosarcoma at the dosage of 5 mg/kg (ip); type: functional; method in brief: as §1
[28] = test system: Mus musculus; experiment: Antitumor activity expressed as mean life span of nonsurvivors in days (T/C) was tested against fibrosarcoma at the dosage of 25 mg/kg (sc); 39/29; type: functional, organism-based; design: dose 25 mg/kg; method in brief: as §2
[29] = test system: Mus musculus; experiment: Antitumor activity expressed as the no. of mice surviving >6 months was tested against fibrosarcoma at the dosage of 25 mg/kg (ip); type: functional; method in brief: as §1
[30] = test system: Mus musculus; experiment: Antitumor activity against fibrosarcoma infected mice at the dosage of 5 mg/kg (ip) and expressed as no. of mice injected; T/C= 8/8; type: functional, organism-based; design: dose 5 mg/kg
[31] = test system: Mus musculus; experiment: Antitumor activity against Dalton's lymphoma infected mice at the dosage of 2 mg/kg (ip) and expressed as no. of mice injected; T/C= 5/5; type: functional
[32] = test system: Mus musculus; experiment: Antitumor activity expressed as average body weight change was tested against fibrosarcoma at the dosage of 25 mg/kg (sc); type: functional; method in brief: as §3
[33] = test system: Mus musculus; experiment: Antitumor activity against Dalton's lymphoma infected mice at the dosage of 10 mg/kg (ip) and expressed as no. of mice injected; T/C= 5/5; type: functional
[34] = test system: Mus musculus; experiment: Antitumor activity expressed as mean life span of nonsurvivors in days (T/C) was tested against Dalton's lymphoma at the dosage of 25 mg/kg (ip); 38/23; type: functional, organism-based; design: dose 25 mg/kg; method in brief: as §4
[35] = test system: Mus musculus; experiment: Antitumor activity against fibrosarcoma infected mice at the dosage of 25 mg/kg (sc) and expressed as no. of mice injected; T/C= 8/6; type: functional, organism-based; design: dose 25 mg/kg
[36] = test system: Mus musculus; experiment: Antitumor activity expressed as average body weight change was tested against fibrosarcoma at the dosage of 10 mg/kg (sc); type: functional; method in brief: as §3
[37] = test system: Mus musculus; experiment: Antitumor activity expressed as average body weight change was tested against fibrosarcoma at the dosage of 10 mg/kg (ip); type: functional, organism-based; design: dose 10 mg/kg; method in brief: as §3
[38] = test system: Mus musculus; experiment: Antitumor activity expressed as mean life span of nonsurvivors in days (T/C) was tested against fibrosarcoma at the dosage of 50 mg/kg (ip); 37/28; type: functional, organism-based; design: dose 50 mg/kg; method in brief: as §2
[39] = test system: Mus musculus; experiment: Antitumor activity expressed as average body weight change was tested against fibrosarcoma at the dosage of 50 mg/kg (ip); type: functional, organism-based; design: dose 50 mg/kg; method in brief: as §3
[40] = test system: Mus musculus; experiment: Antitumor activity against fibrosarcoma infected mice at the dosage of 10 mg/kg (sc) and expressed as no. of mice injected; T/C= 8/7; type: functional

Copper(II) Complex
No. of mice surviving >6 months [1]: 4 | T/C [2]: 7 | T/C [3]: 34 days | Average body weight change [4]: 19.4% | T/C [5]: 131% | T/C [6]: 30 days | T/C [7]: 111% | T/C [8]: 41 days | T/C [9]: 146% | T/C [10]: 33 days | T/C [11]: 5 | T/C [12]: 6 | Average body weight change [13]: 15.5% | T/C [14]: 8 | T/C [15]: 165% | T/C [16]: 132% | T/C [17]: 135% | T/C [18]: 35 days | Average body weight change [19]: 12% | T/C [20]: 130% | T/C [21]: 130% | T/C [22]: 30 days | T/C [23]: 104% | T/C [24]: 24 days | T/C [25]: 132% | T/C [26]: 10 | No. of mice surviving >6 months [27]: 2 | T/C [28]: 39 days | No. of mice surviving >6 months [29]: 3 and 6 | T/C [30]: 8 | T/C [31]: 5 | Average body weight change [32]: 5.51% | T/C [33]: 5 | T/C [34]: 38 days | T/C [35]: 8 | Average body weight change [36]: 5.86% | Average body weight change [37]: 18.3% | T/C [38]: 37 days | Average body weight change [39]: 8.51% | T/C [40]: 8
